Data published in ChEMBL document CHEMBL1132975, “2',6'-Dimethylphenoxyacetyl: a new achiral high affinity P(3)-P(2) ligand for peptidomimetic-based HIV protease inhibitors” (J Med Chem, 2000).

What was measured:
[1] = molecular target: T1, Human immunodeficiency virus type 1 protease (Human immunodeficiency virus 1, UniProt Q72874); experiment: In vitro inhibition of HIV-1.
[2] = system: Human immunodeficiency virus 1; experiment: Effective concentration to inhibit replication of viral strain HIV-1 IIIB in acutely infected C8166T cells; format: functional, organism-based; conditions: Human immunodeficiency virus 1, C8166T
Summary of the method: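 HIV-1 IIIB infected C8166 T cells at MOI 0.001 in complete medium, then cultured 3 days with serially diluted inhibitor. Extracellular p24 core antigen was measured by ELISA on pooled supernatants (8 replicas) to give percent inhibition. EC50 came from a nonlinear Hill fit.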

[3] = Half life for the clearance after intravenous (iv) administration of 1 mg/kg; format: ADME, organism-based; design: dose 1 mg/kg, route intravenous; conditions: in vivo
[4] = Area Under the Curve (AUC) for the compound is evaluated after the oral administration at 5 mg/kg.; format: ADME, organism-based; design: dose 5 mg/kg, route oral; conditions: in vivo
[5] = The plasma concentration is evaluated after oral administration a dose of 5 mg/kg; format: ADME, organism-based; design: dose 5 mg/kg, route oral
[6] = Oral bioavailability in rat (dose 5 mg/kg); format: ADME, organism-based; conditions: in vivo
[7] = system: Human immunodeficiency virus 1; experiment: The binding affinity is evaluated for viral strains HIV-1 IIIB; format: functional, organism-based
[8] = system: Human immunodeficiency virus 2; experiment: Effective concentration to inhibit replication of viral strain HIV-2 ROD in acutely infected C8166T cells; format: functional, organism-based; conditions: Human immunodeficiency virus 2, C8166T
[9] = system: Human immunodeficiency virus 2; experiment: The binding affinity is evaluated for viral strains HIV-2 ROD.; format: functional, organism-based
[10] = molecular target: T1, Human immunodeficiency virus type 1 protease; experiment: The inhibitory concentration was evaluated for viral strains HIV-2 ROD using a HIV protease HPLC based assay.
[11] = The plasma concentration is evaluated after oral administration of 5 mg/kg; format: ADME, organism-based; design: dose 5 mg/kg, route oral
[12] = The compound was evaluated for oral bioavailability in the rat at a peroral (po) dose of 5 mg/kg; format: ADME, organism-based; conditions: in vivo
[13] = system: Human immunodeficiency virus 2; experiment: The binding affinity is evaluated for viral strains HIV-2 ROD; format: functional, organism-based
[14] = Half life for the clearance after intravenous (iv) administration of dose of 1 mg/kg; format: ADME, organism-based; design: dose 1 mg/kg, route intravenous; conditions: in vivo

SMILES | IC50 [1] [nM] | EC50 [2] [nM] | further results
CC(C)(C)NC(=O)[C@@H]1C[C@H](OCc2ccncc2)CCN1C[C@@H](O)[C@H](Cc1ccccc1)NC(=O)/C=C/c1ccccc1 | 11000 | – | –
CC(C)(C)NC(=O)[C@@H]1C[C@H](OCc2ccncc2)CCN1C[C@@H](O)[C@H](Cc1ccccc1)NC(=O)OCc1ccccc1 | 400 | – | –
Cc1ccccc1OCC(=O)N[C@@H](Cc1ccccc1)[C@H](O)CN1CC[C@@H](OCc2ccncc2)C[C@H]1C(=O)NC(C)(C)C | 120 | – | –
CC(C)(C)NC(=O)[C@@H]1C[C@H](OCc2ccncc2)CCN1C[C@@H](O)[C@H](Cc1ccccc1)NC(=O)COc1ccccc1 | 1100 | – | –
CC(C)(C)NC(=O)[C@@H]1C[C@H](OCc2ccncc2)CCN1C[C@@H](O)[C@H](Cc1ccccc1)NC(=O)CSc1ccccc1 | 4200 | – | –
Cc1cccc(C)c1OCC(=O)N[C@@H](Cc1ccccc1)[C@H](O)CN1C[C@H]2CCCC[C@H]2C[C@H]1C(=O)NC(C)(C)C | 8.4 | 100 | –
Cc1cccc(C)c1CCC(=O)N[C@@H](Cc1ccccc1)[C@H](O)CN1CC[C@@H](OCc2ccncc2)C[C@H]1C(=O)NC(C)(C)C | 2400 | – | –
Cc1cccc(C)c1OCC(=O)N[C@@H](Cc1ccccc1)[C@H](O)CN1CC[C@@H](SCc2cccnc2)C[C@H]1C(=O)NC(C)(C)C | 1.7 | 6 | half-life [3]: 30 min; AUC [4]: 3260 nM·h; Cmax [5]: 2320 nM; bioavailability [6]: 37%
Cc1ccccc1CCC(=O)N[C@@H](Cc1ccccc1)[C@H](O)CN1CC[C@@H](OCc2ccncc2)C[C@H]1C(=O)NC(C)(C)C | 2500 | – | –
CC(C)[C@H](NC(=O)c1ccc2ccccc2n1)C(=O)N[C@@H](Cc1ccccc1)[C@H](O)CN1CC[C@@H](OCc2ccncc2)C[C@H]1C(=O)NC(C)(C)C | – | 5 | Ki [7]: 0.031 nM; EC50 [8]: 25 nM; Ki [9]: 0.13 nM; IC50 [10]: 10 nM
CC(C)(C)NC(=O)[C@@H]1C[C@H](OCc2ccncc2)CCN1C[C@@H](O)[C@H](Cc1ccccc1)NC(=O)O[C@@H]1CCOC1 | 260 | – | –
Cc1cccc(C)c1OCC(=O)N[C@@H](Cc1ccccc1)[C@H](O)CN1CC[C@@H](SCc2ccncc2)C[C@H]1C(=O)NC(C)(C)C | 1.8 | 4 | Cmax [11]: 1660 nM; half-life [3]: 42 min; AUC [4]: 1710 nM·h; bioavailability [12]: 22%
Cc1cccc(C)c1COC(=O)N[C@@H](Cc1ccccc1)[C@H](O)CN1CC[C@@H](OCc2ccncc2)C[C@H]1C(=O)NC(C)(C)C | 420 | – | –
Cc1cccc(C)c1OCC(=O)N[C@@H](Cc1ccccc1)[C@H](O)CN(CC(C)C)S(=O)(=O)c1ccc(N)cc1 | 2.6 | 20 | –
Cc1ccccc1COC(=O)N[C@@H](Cc1ccccc1)[C@H](O)CN1CC[C@@H](OCc2ccncc2)C[C@H]1C(=O)NC(C)(C)C | 210 | – | –
Cc1cccc(C)c1OCC(=O)N[C@@H](Cc1ccccc1)[C@H](O)CN1CC[C@@H](Sc2ccncc2)C[C@H]1C(=O)NC(C)(C)C | – | 2 | Ki [7]: 0.006 nM; half-life [3]: 24 min; AUC [4]: 1770 nM·h; EC50 [8]: 3 nM; Ki [13]: 0.023 nM; bioavailability [6]: 61%
Cc1cccc(C)c1OCC(=O)N[C@@H](Cc1ccccc1)[C@H](O)CN1CC[C@@H](OCc2ccncc2)C[C@H]1C(=O)NC(C)(C)C | 7 | 24 | –
Cc1cccc(C)c1OC(C)C(=O)N[C@@H](Cc1ccccc1)[C@H](O)CN1CC[C@@H](OCc2ccncc2)C[C@H]1C(=O)NC(C)(C)C (stereo not given in full) | 20 | – | –
CC(C)(C)NC(=O)[C@@H]1C[C@H](OCc2ccncc2)CCN1C[C@@H](O)[C@H](Cc1ccccc1)NC(=O)CCc1ccccc1 | 1400 | – | –
Cc1cc(S[C@@H]2CCN(C[C@@H](O)[C@H](Cc3ccccc3)NC(=O)COc3c(C)cccc3C)[C@H](C(=O)NC(C)(C)C)C2)nc(C)n1 | 1.5 | 1 | AUC [4]: 1670 nM·h; half-life [14]: 102 min; bioavailability [6]: 29%
Cc1c(O)cccc1C(=O)N[C@@H](Cc1ccccc1)[C@H](O)CN1CC[C@@H](OCc2ccncc2)C[C@H]1C(=O)NC(C)(C)C | 12 | 32 | –
CC(C)(C)NC(=O)[C@@H]1C[C@H](OCc2ccncc2)CCN1C[C@@H](O)[C@H](Cc1ccccc1)NC(=O)CCCc1ccccc1 | > 20000 | – | –
